# Experimental data pooled from the literature.
# Lines come from different studies, so protocols differ.
Compound,test system,setting,Cmax
CCC[C@@](N)(CO)CCc1ccc(OCCCCCC(C)C)cc1,"rat, plasma","oral, 100 mg/kg",1030 nM
Cl.Cl.O=C(CCN1CCCCC1)c1ccc(-c2ccc(C(=O)CCN3CCCCC3)cc2)cc1,"Sprague-Dawley rat, plasma","intravenous, 5 mg/kg",725 ng/mL
O=C([O-])C(=O)[O-].[NH-][C@@H]1CCCC[C@H]1[NH-].[Pt+4] (relative stereo),"rat, plasma","intravenous, 5 mg/kg",2450 ng/mL
N=c1c2c(-c3ccccc3)c(-c3ccccc3)n(Cc3ccccc3)c2ncn1[C@H]1CC[C@H](O)CC1,"male Sprague-Dawley rat, plasma","oral, 2 mg/kg, single dose",133 ng/mL
CCCCCCCC(=O)N[C@@H](CCCCN)C(=O)N[C@@H](CCCCN)C(=O)N[C@@H](C)C(=O)N[C@@H](CC(C)C)C(=O)N[C@@H](CCCCN)C(=O)N[C@@H](CC(C)C)C(=O)N[C@@H](C)C(=O)N[C@@H](CCCCN)C(=O)N[C@@H](CCCCN)C(=O)N1CCC[C@H]1C(=O)N[C@@H](CC(C)C)C(=O)N[C@@H](CCCCN)C(=O)N[C@@H](CC(C)C)C(=O)N[C@@H](CC(C)C)C(=O)N[C@@H](CCCCN)C(N)=O,"male Sprague-Dawley rat, blood","intravenous, 3 mg/kg, infusion",273 ng/mL
CCCCCn1cc(C(=O)Nc2cccc3ccccc23)c2ccccc21,"male Long-Evans rat, plasma","intraperitoneal, 3 mg/kg",296 ng/mL
COc1ccc2c3c1O[C@H]1C[C@@H](OC(=O)c4ccccc4)C=C[C@@]31CCN(C)C2,"rat, brain","intravenous, 5 mg/kg",13600 ng/g
C#Cc1ccc2c(c1)C(c1ccccn1)=NCc1c(-c3cnco3)ncn1-2,"rat, plasma","oral, 2 mg/kg",395 nM
Cc1ncc(C)n2nc(/C=C/c3nc(N4CCCC4)cc(N4CCOCC4)n3)nc12,"male Sprague-Dawley rat, plasma","oral, 0.3 mg/kg",36 nM
[2H]C([2H])([2H])n1cc2cc(Nc3nc(=O)n(Cc4ncn(C)n4)c(=O)n3Cc3cc(F)c(F)cc3F)c(Cl)cc2n1,"male Sprague-Dawley rat, plasma","intravenous, 5 mg/kg",23900 ng/mL
COC(=O)C(NC(=O)c1cn(CCCCCF)c2ccccc12)C(C)(C)C (stereo not drawn),"male Sprague-Dawley rat, plasma","subcutaneous, 50 µg/kg",1.72 ng/mL
CCCCCn1nc(C(=O)Nc2cccc3ccccc23)c2ccccc21,"male Long-Evans rat, plasma","intraperitoneal, 3 mg/kg",213 ng/mL
[2H]C([2H])(c1cc(F)c(F)cc1F)n1c(=O)n(Cc2ncn(C)n2)c(=O)[nH]/c1=N\c1cc2cn(C)nc2cc1Cl,"male Sprague-Dawley rat, plasma","intravenous, 5 mg/kg",25200 ng/mL
COc1ncccc1-c1cnn2ccc(N3CCN(C(=O)OC(C)C)CC3)nc12,"rat, plasma","oral, 10 mg/kg",3100 nM
O=C(Nc1cccnn1)N1CCN([C@@H]2CCOc3cc(C(F)(F)F)ccc32)CC1,"male Sprague-Dawley rat, plasma","oral, 3 mg/kg",1520 nM
